In PubChem BioAssay one finds viability, differential viability (reversal) and inhibition data, which are given here for 19 compounds.

Test [1] can be described thus: reduced viability of SK-BR-3 breast cancer cells – cell-based, 24 h, human, pilot screen (AID 572).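 Also: compound exposure lasted between 18 and 24 h rather than exactly 24 h; 100% = carrier-treated control wells.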 To be noted: SK-BR-3 viability, CellTiter-Glo luminescence, at 10 µM, stronger effect = lower value. (In general: Cellular ATP, detected with luciferase, serves as a proxy for viable cell number.)
The nature of test [2]: HUVEC growth inhibition – cell-based, human, primary screen (AID 575;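 active = viability at or below 30% in both replicate assays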;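 also: 100% = median of untreated cell wells with 0.1% DMSO on each plate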). The conditions noted are these: HUVEC proliferation, CellTiter-Glo luminescence, 72 h; at 10 µM; stronger effect = lower value. The method in brief: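 Test system: primary human umbilical vein endothelial cells; medium: endothelial basal medium with 2% FBS plus growth supplements; dosing: 10 µM compound only; times: 72 h treatment at 37 °C; signal: CTG luminescence; read-out: % viability relative to median vehicle-well signal on each plate; control set: vehicle and MePR control wells; plate: 384-well, collagen-coated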

Test [3] can be described thus: H69AR cell proliferation blockers – human, duplicate replicates, primary screen (AID 580;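 active = viability at or under a set limit in both replicates, limit being median viability minus 3 SD, cut at about 48% in these data, passing the limit was not always enough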;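 also: 100% = mean luminescence of untreated wells and 0% = no signal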). To be noted: H69AR lung tumor cells viability, ATP luminescence, 72 h; at 10 µM; stronger effect = lower value.
Test [4] is described as follows: MRP1 drug-resistance reversers in H69AR cells – cell-based, doxorubicin co-treatment, pilot screen (AID 601;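 active = viability loss from added drug above about 55%, and viability with drug at most 40%, in both replicates, limit read from the data, passing the limit was not always enough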). The conditions noted are these: CellTiter-Glo, 72 h, at 10 µM; for differential viability (reversal): stronger effect = higher value.
Test [5] is described as follows: yeast transport mutant growth inhibition pilot in 384-well plates, post-Golgi transport modulator project (AID 636; in the data active = inhibition above about 31%). To be noted: absorbance 615 nm, about 18 h, stronger effect = higher value.
Test [6] is described as follows: growth suppression of yeast trafficking mutant, preliminary HTS, modulators of trafficking downstream of Golgi apparatus project, 1536-format plate, OD 615 nm (AID 637; in the data active = inhibition above about 30%). To be noted: yeast transport mutant growth, absorbance 615 nm, 18 h; stronger effect = higher value.
The mark [7] stands for this setting: H69AR cells + 2 uM doxorubicin, measured here: viability with 2 uM doxorubicin, stronger effect = lower value.
The mark [8] stands for this setting: H69AR cells, compound alone cytotoxicity.

The source made the active and inactive calls.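 The calls were made as follows, unless noted: active = viability at or below 10% of carrier control in both of two separate runs; inconclusive = viability at or below 10% in only one of the two runs; inactive = the rest.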

By viability is commonly meant a read-out of living cells in per cent, often relative to untreated cells. As a reminder, the inhibition is the relative decrease from the control value, in per cent. Take `O=C(CN1CCC(O)(c2ccc3c(c2)OCO3)CC1)OC1CCCCC1`: the viability in test [1] is 83% (inactive); in test [2], 103% (inactive); in test [3], 96.8% (inactive); in test [4] (setting [7]) it was 93.4%; in test [4] (setting [8]), 96.8%. Also, in test [4] (H69AR cells + 2 uM doxorubicin), the differential viability (reversal) is 3.36% (inactive). For the same compound, the inhibition in test [5] was -7.3% (inactive); in test [6], 2.73% (inactive).

On to `CCCCNC(=O)NS(=O)(=O)c1ccc(C)cc1`, for which the viability in test [1] was 97% (inactive); in test [2], 76.7% (inactive); in test [3], 95.3% (inactive); in test [4] (setting [7]), 101%; in test [4] (setting [8]), 95.3%. The differential viability (reversal) in test [4] (H69AR cells + 2 uM doxorubicin) is -5.94% (inactive). Besides, the inhibition was -1.04% (inactive) in test [5] and -2.5% (inactive) in test [6].

As for `CC(=O)OCC(=O)[C@@]1(O)CC[C@H]2[C@@H]3CCC4=CC(=O)C=C[C@]4(C)[C@H]3[C@@H](O)C[C@@]21C`, the viability in test [1] is 82% (inactive); in test [2], 91.5% (inactive); in test [3] it was 91.1% (inactive); in test [4] (setting [7]), 98.2%; in test [4] (setting [8]), 91.1%. In addition, the differential viability (reversal) in test [4] (H69AR cells + 2 uM doxorubicin) is -7.15% (inactive). Also, the inhibition was 1.56% (inactive) in test [5] and -1.83% (inactive) in test [6].

For `CC(=O)OCC(=O)[C@@]1(O)CC[C@H]2[C@@H]3CCC4=CC(=O)CC[C@]4(C)[C@H]3C(=O)C[C@@]21C`, the viability in test [1] was 108% (inactive); in test [2] it was 95.9% (inactive); in test [3], 104% (inactive); in test [4] (setting [7]), 95.2%; in test [4] (setting [8]), 104%. Moreover, the differential viability (reversal) in test [4] (H69AR cells + 2 uM doxorubicin) was 8.62% (inactive). For the same compound, the inhibition is -4.55% (inactive) in test [5] and -1.33% (inactive) in test [6].

For `CCOC(=O)C1CCCN(C(=O)c2sc3nc(-c4ccccc4)cn3c2C)C1` (configuration not stated), the viability is 112% (inactive) in test [1]; 89.3% (inactive) in test [2]; 84.9% (inactive) in test [3]; 82.9% in test [4] (setting [7]); 84.9% in test [4] (setting [8]). In test [4] (H69AR cells + 2 uM doxorubicin), the differential viability (reversal) is 1.98% (inactive). Also, the figures for the inhibition in test [5] and in test [6] were -1.3% (inactive) and 15.9% (inactive), respectively.

`CC1CN(S(=O)(=O)c2ccc(Cl)c(C(F)(F)F)c2)CC(C)O1` (configuration not stated): the viability in test [1] was 68% (inactive); in test [2], 111% (inactive); in test [3], 100% (inactive); in test [4] (setting [7]), 91.8%; in test [4] (setting [8]), 100%. Also, in test [4] (H69AR cells + 2 uM doxorubicin), the differential viability (reversal) was 8.69% (inactive). Also, the inhibition in test [5] is -9.32% (inactive); in test [6], 2% (inactive).

For the compound `Cc1c2cnn(CC(=O)N3CCN(c4ncccn4)CC3)c(=O)c2c(C)n1Cc1ccc(F)cc1`, the viability was 99% (inactive) in test [1]; 106% (inactive) in test [2]; 99.5% (inactive) in test [3]; 97.2% in test [4] (setting [7]); 99.5% in test [4] (setting [8]). In addition, in test [4] (H69AR cells + 2 uM doxorubicin), the differential viability (reversal) is 2.37% (inactive). The inhibition in test [5] was 5.14% (inactive); in test [6], -4.73% (inactive).

As for `O=c1c2[nH]c3ccc(Cl)cc3c2ncn1Cc1ccccn1`, the viability was 94% (inactive) in test [1]; 107% (inactive) in test [2]; 101% (inactive) in test [3]; 87.9% in test [4] (setting [7]); 101% in test [4] (setting [8]). Besides, the differential viability (reversal) in test [4] (H69AR cells + 2 uM doxorubicin) is 13.4% (inactive). Also, the inhibition in test [5] is -3.33% (inactive); in test [6], -3.27% (inactive).

`O=c1c2ccccc2c(/C=N/n2cnnc2)c(O)n1-c1ccccc1`: the viability is 84% (inactive) in test [1]; 103% (inactive) in test [2]; 100% (inactive) in test [3]; 83.9% in test [4] (setting [7]); 100% in test [4] (setting [8]). Besides, the differential viability (reversal) in test [4] (H69AR cells + 2 uM doxorubicin) is 16.3% (inactive). Further, the inhibition in test [5] is -7.7% (inactive); in test [6] it was -3.09% (inactive).

`c1ccc(Cn2nnnc2C(c2cccs2)N2CCSCC2)cc1` (configuration not stated): the viability in test [1] is 98% (inactive); in test [2], 93.1% (inactive); in test [3], 81.6% (inactive); in test [4] (setting [7]) it was 84.2%; in test [4] (setting [8]), 81.6%. For the same compound, the differential viability (reversal) in test [4] (H69AR cells + 2 uM doxorubicin) was -2.6% (inactive). Moreover, the inhibition was -3.97% (inactive) in test [5] and -4.35% (inactive) in test [6].

`O=S1(=O)C=C(Oc2ccc(F)cc2)c2ccccc21`: the viability in test [1] was 100% (inactive); in test [2], 101% (inactive); in test [3], 92.5% (inactive); in test [4] (setting [7]), 88.5%; in test [4] (setting [8]), 92.5%. In addition, the differential viability (reversal) in test [4] (H69AR cells + 2 uM doxorubicin) is 4.02% (inactive). Moreover, the inhibition was -7.03% (inactive) in test [5] and 1.27% (inactive) in test [6].

As for `CCC(=O)OC1(C#CCOc2ccc(OC)cc2)CCN(C)CC1`, the viability in test [1] is 94% (inactive); in test [2], 105% (inactive); in test [3], 105% (inactive); in test [4] (setting [7]), 103%; in test [4] (setting [8]) it was 105%. In addition, the differential viability (reversal) in test [4] (H69AR cells + 2 uM doxorubicin) was 1.41% (inactive). Besides, the inhibition was -0.53% (inactive) in test [5] and 1.64% (inactive) in test [6].

As to `COc1ccccc1N(CC(=O)NC1CCCC1)C(=O)CCC(=O)Nc1cc(C)on1`, the viability was 98% (inactive) in test [1]; 102% (inactive) in test [2]; 85.3% (inactive) in test [3]; 87.1% in test [4] (setting [7]); 85.3% in test [4] (setting [8]). For the same compound, the differential viability (reversal) in test [4] (H69AR cells + 2 uM doxorubicin) was -1.76% (inactive). The inhibition is -2% (inactive) in test [5] and 9.82% (inactive) in test [6].

For `CN(C)CCOC(=O)C(c1ccccc1)C1(O)CCCC1` (configuration not stated), the viability is 127% (inactive) in test [1]; 92.9% (inactive) in test [2]; 102% (inactive) in test [3]; 97% in test [4] (setting [7]); 102% in test [4] (setting [8]). Further, the differential viability (reversal) in test [4] (H69AR cells + 2 uM doxorubicin) was 4.65% (inactive). The inhibition is -1.43% (inactive) in test [5] and 2.33% (inactive) in test [6].

As for `COCCCNC(=O)C1CCN(C(=O)Nc2ccc(Cl)cc2)CC1`, the viability was 131% (inactive) in test [1]; 92.2% (inactive) in test [2]; 99% (inactive) in test [3]; 87.4% in test [4] (setting [7]); 99% in test [4] (setting [8]). The differential viability (reversal) in test [4] (H69AR cells + 2 uM doxorubicin) was 11.6% (inactive). The inhibition in test [5] was -1.04% (inactive); in test [6], 1.15% (inactive).

As to `O=C(CSc1nc2ccccc2o1)N1CCN(C(=O)c2ccco2)CC1`, the viability is 117% (inactive) in test [1]; 102% (inactive) in test [2]; 94.5% (inactive) in test [3]; 93.3% in test [4] (setting [7]); 94.5% in test [4] (setting [8]). Further, in test [4] (H69AR cells + 2 uM doxorubicin), the differential viability (reversal) is 1.25% (inactive). Further, the inhibition was -6.67% (inactive) in test [5] and -1.45% (inactive) in test [6].

With `O=C(Nc1ccccc1C(=O)N1CCOCC1)c1cccc(S(=O)(=O)N2CCCC2)c1`, the viability in test [1] is 112% (inactive); in test [2] it was 92.3% (inactive); in test [3], 88.2% (inactive); in test [4] (setting [7]), 89.3%; in test [4] (setting [8]) it was 88.2%. For the same compound, the differential viability (reversal) in test [4] (H69AR cells + 2 uM doxorubicin) is -1.19% (inactive). For the same compound, the inhibition is -2.08% (inactive) in test [5] and 0.49% (inactive) in test [6].

In the case of `COc1ccc(CNc2oc(-c3cccc4ccccc34)nc2C#N)cc1`, the viability in test [1] is 85% (inactive); in test [2], 95.5% (inactive); in test [3] it was 96.9% (inactive); in test [4] (setting [7]), 101%; in test [4] (setting [8]), 96.9%. The differential viability (reversal) in test [4] (H69AR cells + 2 uM doxorubicin) was -4.35% (inactive). In addition, the inhibition in test [5] is -4.93% (inactive); in test [6], -0.18% (inactive).

Turning to `Cc1cc2c(c(=O)n1C)C(Cc1ccccc1)C(C#N)=C(N)O2` (configuration not stated), the viability is 95% (inactive) in test [1]; 109% (inactive) in test [2]; 95.1% (inactive) in test [3]; 85.6% in test [4] (setting [7]); 95.1% in test [4] (setting [8]). For the same compound, the differential viability (reversal) in test [4] (H69AR cells + 2 uM doxorubicin) was 9.48% (inactive). Further, the values for the inhibition in test [5] and in test [6] were -5.54% (inactive) and 2.55% (inactive), respectively.
